≈ marks a conversion by molar mass, not a printed value. Calls of active or inactive are those of the source. The calls are words filed in the database; no cut-off is given here.
Legend:
Staphylococcus aureus [1] = test: Antibacterial activity against methicillin resistant Staphylococcus aureus 385 assessed as inhibition of bacterial growth at 0.5 ug/ml incubated for 18 to 20 hrs by CLSI protocol based broth microdilution method; assay type: functional, organism-based; conditions: dose 0.5 µg/ml, time 18-20 hrs
Staphylococcus aureus [2] = test: Antibacterial activity against methicillin resistant Staphylococcus aureus 386 assessed as inhibition of bacterial growth at 0.5 ug/ml incubated for 18 to 20 hrs by CLSI protocol based broth microdilution method; assay type: functional, organism-based; conditions: dose 0.5 µg/ml, time 18-20 hrs
Staphylococcus aureus [3] = test: Antibacterial activity against methicillin resistant Staphylococcus aureus 123 assessed as inhibition of bacterial growth at 0.5 ug/ml incubated for 18 to 20 hrs by CLSI protocol based broth microdilution method; assay type: functional, organism-based; conditions: dose 0.5 µg/ml, time 18-20 hrs
Staphylococcus aureus [4] = test: Antibacterial activity against vancomycin resistant Staphylococcus aureus 10 assessed as inhibition of bacterial growth at 0.5 ug/ml incubated for 18 to 20 hrs by CLSI protocol based broth microdilution method; assay type: functional, organism-based; conditions: dose 0.5 µg/ml, time 18-20 hrs
Staphylococcus aureus [5] = test: Antibacterial activity against vancomycin resistant Staphylococcus aureus 9 assessed as inhibition of bacterial growth at 0.5 ug/ml incubated for 18 to 20 hrs by CLSI protocol based broth microdilution method; assay type: functional, organism-based; conditions: dose 0.5 µg/ml, time 18-20 hrs
Vero = test: Cytotoxicity against African green monkey Vero cells assessed as reduction in cell viability at 64 ug/ml incubated for 24 hrs by MTS assay; assay type: toxicity, cell-based; conditions: chlorocebus sabaeus, dose 64 µg/ml
In short: (§1)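 Vero or HaCaT cells were exposed to 32, 64 and 128 μg mL−1 compound in triplicate for 24 h at 37 °C, 5% CO2, with a DMSO control. MTS was then added for 4 h and OD490 read. Analysis used two-way ANOVA with Dunnett's post hoc test (p < 0.05).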

Staphylococcus aureus [6] = test: Antibacterial activity against methicillin resistant Staphylococcus aureus NRS384 USA300 assessed as inhibition of bacterial growth incubated for 18 to 20 hrs by CLSI protocol based broth microdilution method; assay type: functional; conditions: time 18-20 hrs
In short: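 Broth microdilution against staphylococcal clinical isolates. Each strain was prepared as a 0.5 McFarland suspension and diluted in cation-adjusted Mueller Hinton broth to ~5 × 10^5 CFU mL−1. Serial dilutions of test agents in DMSO stock were incubated with the bacteria, and the MIC was recorded.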

Staphylococcus aureus [7] = test: Antibacterial activity against vancomycin resistant Staphylococcus aureus 12 assessed as inhibition of bacterial growth at 0.5 ug/ml incubated for 18 to 20 hrs by CLSI protocol based broth microdilution method; assay type: functional, organism-based; conditions: dose 0.5 µg/ml, time 18-20 hrs
Staphylococcus aureus [8] = test: Antibacterial activity against methicillin resistant Staphylococcus aureus 119 assessed as inhibition of bacterial growth at 0.5 ug/ml incubated for 18 to 20 hrs by CLSI protocol based broth microdilution method; assay type: functional, organism-based; conditions: dose 0.5 µg/ml, time 18-20 hrs
Staphylococcus aureus [9] = test: Antibacterial activity against methicillin resistant Staphylococcus aureus 384 assessed as inhibition of bacterial growth at 0.5 ug/ml incubated for 18 to 20 hrs by CLSI protocol based broth microdilution method; assay type: functional, organism-based; conditions: dose 0.5 µg/ml, time 18-20 hrs
Staphylococcus aureus [10] = test: Antibacterial activity against methicillin sensitive Staphylococcus aureus 6538 assessed as inhibition of bacterial growth at 0.5 ug/ml incubated for 18 to 20 hrs by CLSI protocol based broth microdilution method; assay type: functional, organism-based; conditions: dose 0.5 µg/ml, time 18-20 hrs
In short: (§2)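 Staphylococcal and E. coli strains were diluted from a 0.5 McFarland suspension in cation-adjusted Mueller Hinton broth to ~5 × 10^5 CFU mL−1. They were incubated with serial dilutions of test agent in broth microdilution, and the MIC was recorded.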

[11] = Cytotoxicity against human HaCaT cells assessed as tolerance by measuring cell viability at 64 ug/ml incubated for 24 hrs by MTS assay relative to control; assay type: toxicity, cell-based; conditions: at 64 µg/mL, read-out: Activity; in short: as §1
Staphylococcus aureus [12] = test: Antibacterial activity against methicillin sensitive Staphylococcus aureus 107 assessed as inhibition of bacterial growth at 0.5 ug/ml incubated for 18 to 20 hrs by CLSI protocol based broth microdilution method; assay type: functional, organism-based; conditions: dose 0.5 µg/ml, time 18-20 hrs; in short: as §2
Staphylococcus aureus [13] = test: Post antibiotic effect against methicillin resistant Staphylococcus aureus NRS384 USA300 assessed as time required for 1 log10 increase in CFU at 5 times of MIC incubated for 2 hrs followed by replacement with drug free medium and measured after 18-24 hrs; assay type: functional
In short: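 MRSA USA300 at ~10^6 CFU mL−1 was exposed for 2 h to 5× MIC of test agent, with vancomycin or DMSO as controls. Drug was removed by 1:1000 dilution in fresh TSB. Cultures were incubated at 37 °C with 180 rpm shaking and sampled hourly for 8 h, with viable counts on MSA read after 18–24 h. PAE = T − C, where T and C are the times for a 1 log10 rise in the test and control cultures.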

| Compound | Activity (Staphylococcus aureus [1]) | Activity (Staphylococcus aureus [2]) | Activity (Staphylococcus aureus [3]) | Activity (Staphylococcus aureus [4]) | Activity (Staphylococcus aureus [5]) | Activity (Vero) | MIC (Staphylococcus aureus [6]) [µg/mL] | Activity (Staphylococcus aureus [7]) | Activity (Staphylococcus aureus [8]) | Activity (Staphylococcus aureus [9]) | Activity (Staphylococcus aureus [10]) | viability at 24 h, 64 ug/ml [11] [%] | Activity (Staphylococcus aureus [12]) | MIC (Staphylococcus aureus [6]; read-out: MIC) [µg/mL] | Time (Staphylococcus aureus [13]) [h] |
| --- | --- | --- | --- | --- | --- | --- | --- | --- | --- | --- | --- | --- | --- | --- | --- |
| C/C(=N\NC(=N)N)c1ccc(NC(=O)Nc2ccc(C#CC3CCCC3)cc2)cc1 | Active | Active | Active | Active | Active | Non-Toxic | 2 (≈ 4.97 µM) | Active | Active | Active | Active | 100 | Active | – | – |
| CCCCCC#Cc1ccc(NC(=O)Nc2ccc(/C(C)=N/NC(=N)N)cc2)cc1 | Active | Active | Active | Active | Active | Non-Toxic | – | Active | Active | Active | Active | 100 | Active | 0.5 (≈ 1.24 µM) | – |
| CCCC#Cc1ccc(NC(=O)Nc2ccc(/C(C)=N/NC(=N)N)cc2)cc1 | – | – | – | – | – | – | – | – | – | – | – | – | – | 0.5 (≈ 1.33 µM) | – |
| CN[C@H](CC(C)C)C(=O)N[C@H]1C(=O)N[C@@H](CC(N)=O)C(=O)N[C@H]2C(=O)N[C@H]3C(=O)N[C@H](C(=O)N[C@H](C(=O)O)c4cc(O)cc(O)c4-c4cc3ccc4O)[C@H](O)c3ccc(c(Cl)c3)Oc3cc2cc(c3O[C@@H]2O[C@H](CO)[C@@H](O)[C@H](O)[C@H]2O[C@H]2C[C@](C)(N)[C@H](O)[C@H](C)O2)Oc2ccc(cc2Cl)[C@H]1O [VANCOMYCIN] | Active | Active | Active | Active | Active | – | – | Active | Active | Active | Active | – | Active | – | 4 |
| C/C(=N\NC(=N)N)c1ccc(NC(=O)Nc2ccc(C#CC3CCCCC3)cc2)cc1 | – | – | – | – | – | – | – | – | – | – | – | – | – | 4000 (≈ 9600 µM) | – |
